Legend:
[1] = (§1) AUC in Sprague-Dawley rat at 10 mg/kg, iv; type: ADME, organism-based, Plasma; design: dose 10 mg/kg, route intravenous; details: Sprague-Dawley, plasma
How it was run: (§2)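 Sprague–Dawley rats dosed as a solution in water/PEG200/EtOH (3:6:1), intravenously at 10 mg/kg or orally at 20 mg/kg. Plasma AUC of intact compound; total clearance also derived from iv data and bioavailability from po/iv AUC.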

[2] = (§3) AUC in Sprague-Dawley rat at 20 mg/kg, po; type: ADME, organism-based, Plasma; design: dose 20 mg/kg, route oral; details: Sprague-Dawley, plasma; how it was run: as §2
[3] = AUC in CD1 mouse at 30 mg/kg, po; type: ADME, organism-based; design: dose 30 mg/kg, route oral; details: plasma
How it was run: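 CD-1 mice dosed orally at 30 mg/kg as a suspension in 5% gum arabic. Plasma AUC measured for intact compound and separately for its 17-position metabolite (17-keto/17-hydroxy interconversion product).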

[4] = system: Mus musculus; assay: Antagonist effect on estrogen activity assessed as inhibition of estrogen-stimulated uterine weight gain in ovariectomized mouse at 10 mg/kg, po; type: functional
How it was run: (§4)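 Ovariectomized mice given 0.1 lg 17b-estradiol benzoate sc in peanut oil plus oral test compound in 5% gum arabic-water suspension, once daily for three consecutive days. Uteri weighed about 24 h after last dose. % inhibition = 100·(1−(T−C)/(E−C)), using uterine weight gain per body weight. C is vehicle. Mean ± SEM.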

[5] = Bioavailability in Sprague-Dawley rat; type: ADME, organism-based; details: in vivo
How it was run: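 Sprague–Dawley rats were given the compound as a solution in water/PEG200/EtOH (3:6:1), 10 mg/kg iv and 20 mg/kg po. Plasma AUC was determined for each route.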

[6] = target: T1, Estrogen receptor (Homo sapiens) (UniProt P03372); assay: Displacement of [3H]estradiol from recombinant ERalpha relative to estradiol
T1 sequence (whole entry): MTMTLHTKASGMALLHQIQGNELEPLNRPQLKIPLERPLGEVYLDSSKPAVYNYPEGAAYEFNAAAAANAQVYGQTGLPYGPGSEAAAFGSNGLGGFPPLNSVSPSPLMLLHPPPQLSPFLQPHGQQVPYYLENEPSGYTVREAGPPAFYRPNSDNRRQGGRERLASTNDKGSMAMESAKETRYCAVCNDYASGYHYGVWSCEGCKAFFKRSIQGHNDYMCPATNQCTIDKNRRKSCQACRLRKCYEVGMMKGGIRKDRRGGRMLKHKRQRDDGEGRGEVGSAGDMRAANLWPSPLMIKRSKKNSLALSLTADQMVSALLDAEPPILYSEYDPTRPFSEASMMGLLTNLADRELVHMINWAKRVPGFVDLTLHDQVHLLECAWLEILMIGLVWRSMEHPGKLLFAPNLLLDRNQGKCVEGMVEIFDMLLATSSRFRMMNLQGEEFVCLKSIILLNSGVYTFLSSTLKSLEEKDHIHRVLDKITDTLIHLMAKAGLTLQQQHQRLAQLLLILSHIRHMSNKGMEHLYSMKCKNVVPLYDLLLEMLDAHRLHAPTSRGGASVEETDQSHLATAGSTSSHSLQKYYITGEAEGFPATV
How it was run: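 Competitive radiometric binding assay using human recombinant ERα, with [3H]estradiol displaced by the test compound. Result is expressed as relative binding affinity (%), with estradiol set to 100.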

[7] = system: Mus musculus; assay: Antagonist effect on estrogen activity assessed as inhibition of estrogen-stimulated uterine weight gain in ovariectomized mouse at 1 mg/kg, po; type: functional; how it was run: as §4
[8] = Bioavailability in CD1 mouse; type: ADME, organism-based; details: in vivo
How it was run: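 CD-1 mice were dosed orally at 30 mg/kg as a suspension in 5% gum arabic, and intravenously at 10 mg/kg as a solution in water/PEG200/EtOH (3:6:1). Plasma AUC of the intact compound was measured for each route. The 17-keto or 17-hydroxy metabolite was also monitored.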

[9] = system: Mus musculus; assay: Antagonist effect on estrogen activity assessed as inhibition of estrogen-stimulated uterine weight gain in ovariectomized mouse at 3 mg/kg, po; type: functional; how it was run: as §4
[10] = AUC in cynomolgus monkey at 3 mg/kg, po; type: ADME, organism-based, Macaca fascicularis; design: dose 3 mg/kg, route oral; details: plasma
How it was run: (§5)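 Cynomolgus monkeys given 3 mg/kg intravenously or orally as a solution in water/PEG200/EtOH (4:8:3). Plasma AUC of intact compound; after oral dosing the 17-position metabolite was also quantified, and bioavailability was calculated from po versus iv AUC.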

[11] = AUC in cynomolgus monkey at 3 mg/kg, iv; type: ADME, organism-based, Macaca fascicularis; design: dose 3 mg/kg, route intravenous; details: plasma; how it was run: as §5
[12] = system: Mus musculus; assay: Agonist effect on estrogen activity assessed as stimulation of uterine weight gain in ovariectomized mouse at 50 mg/kg, sc relative to control; type: functional; details: route subcutaneous
How it was run: (§6)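 Ovariectomized mice dosed sc once daily for three consecutive days with test compound in 10% EtOH-peanut oil. Uteri weighed about 24 h after last dose. Uterine weight gain per body weight expressed as % = 100·(T−C)/(E−C), E being the 17b-estradiol benzoate response and C vehicle. Mean ± SEM. Difference from vehicle tested by Student's t test (P < 0.05).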

[13] = AUC in CD1 mouse at 10 mg/kg, iv; type: ADME, organism-based; design: dose 10 mg/kg, route intravenous; details: plasma
How it was run: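 CD-1 mice dosed intravenously at 10 mg/kg as a solution in water/PEG200/EtOH (3:6:1). Plasma AUC of intact compound.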

[14] = Bioavailability in cynomolgus monkey; type: ADME, organism-based, Macaca fascicularis; details: in vivo
How it was run: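 Cynomolgus monkeys received 3 mg/kg by both the oral and intravenous routes, as a solution in water/PEG200/EtOH (4:8:3). Plasma AUC of the intact compound and of the interconverting 17-keto/17-hydroxy metabolite was measured.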

[15] = Total clearance in Sprague-Dawley rat at 10 mg/kg, iv; type: ADME, organism-based; design: dose 10 mg/kg, route intravenous; details: in vivo
How it was run: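 Sprague–Dawley rats were given a single iv dose as a solution in water/PEG200/EtOH (3:6:1). Total clearance was derived alongside plasma AUC.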

[16] = system: Mus musculus; assay: Agonist effect on estrogen activity assessed as stimulation of uterine weight gain in ovariectomized mouse at 17 mg/kg, sc relative to control; type: functional; details: route subcutaneous; how it was run: as §6
[17] = system: Rattus norvegicus; assay: as §1; type: ADME, organism-based, Plasma; design: dose 10 mg/kg, route intravenous; details: in vivo; how it was run: as §2
[18] = system: Rattus norvegicus; assay: as §3; type: ADME, organism-based, Plasma; design: dose 20 mg/kg, route oral; details: in vivo; how it was run: as §2

Compound	AUC [1]	AUC [2]	AUC [3]	inhibition in vivo at 10 mg/kg [4]	bioavailability [5]	RBA [6]	inhibition in vivo at 1 mg/kg [7]	bioavailability [8]	inhibition in vivo at 3 mg/kg [9]	AUC [10]	AUC [11]	Activity [12]	AUC [13]	bioavailability [14]	clearance [15]	Activity [16]	AUC [17]	AUC [18]
C[C@]12CC[C@@H]3c4ccc(O)cc4C[C@@H](CCCCCCCC[C@@H](CCCC(F)(F)C(F)(F)C(F)(F)C(F)(F)F)C(=O)O)[C@H]3[C@@H]1CCC2=O	50 µg·h/mL	32 µg·h/mL	468 µg·h/mL	96%	32%	1%	54%	40%	85%	2420 ng·h/mL	77000 ng·h/mL	1%	389 µg·h/mL	3.1%				
C[C@]12CC[C@@H]3c4ccc(O)cc4C[C@@H](CCCCCCCCC(CCCC(F)(F)C(F)(F)C(F)(F)C(F)(F)F)C(=O)O)[C@H]3[C@@H]1CC[C@@H]2O (stereo partly specified)	207 µg·h/mL	144 µg·h/mL		96%	35%	1.4%	64%		87%						0.817 mL/min/kg	4%		
C[C@]12CC[C@@H]3c4ccc(O)cc4C[C@@H](CCCCCCCCCC(CCCC(F)(F)C(F)(F)F)C(=O)O)[C@H]3[C@@H]1CC[C@@H]2O (stereo partly specified)				80%		1.4%	22%		30%									
C[C@]12CC[C@@H]3c4ccc(O)cc4C[C@@H](CCCCCCCCC(CCC(F)(F)C(F)(F)C(F)(F)C(F)(F)F)C(=O)O)[C@H]3[C@@H]1CC[C@@H]2O (stereo partly specified)				98%		0.6%	55%		80%									
C[C@]12CC[C@@H]3c4ccc(O)cc4C[C@@H](CCCCCCCCCC(CCCC(F)(F)C(F)(F)C(F)(F)C(F)(F)F)C(=O)O)[C@H]3[C@@H]1CC[C@@H]2O (stereo partly specified)				85%		0.7%	27%		42%									
C[C@]12CC[C@@H]3c4ccc(O)cc4C[C@@H](CCCCCCCCC[S+]([O-])CCCC(F)(F)C(F)(F)F)[C@H]3[C@@H]1CC[C@@H]2O (stereo partly specified) [FULVESTRANT]				54%			11%		29%								5.3 µg·h/mL	1.7 µg·h/mL
C[C@]12CC[C@@H]3c4ccc(O)cc4C[C@@H](CCCCCCCC[C@H](CCCC(F)(F)C(F)(F)C(F)(F)C(F)(F)F)C(=O)O)[C@H]3[C@@H]1CC[C@@H]2O	254 µg·h/mL	190 µg·h/mL	470 µg·h/mL	103%	37%	1%	58%	35%	88%	300 ng·h/mL			447 µg·h/mL		0.65 mL/min/kg	3%		
C[C@]12CC[C@@H]3c4ccc(O)cc4C[C@@H](CCCCCCCCCC(CCC(F)(F)C(F)(F)C(F)(F)C(F)(F)F)C(=O)O)[C@H]3[C@@H]1CC[C@@H]2O (stereo partly specified)				92%		0.7%	27%		49%									
C[C@]12CC[C@@H]3c4ccc(O)cc4C[C@@H](CCCCCCCCC(CCCC(F)(F)C(F)(F)F)C(=O)O)[C@H]3[C@@H]1CC[C@@H]2O (stereo partly specified)				87%		0.8%	37%		67%									
C[C@]12CC[C@@H]3c4ccc(O)cc4C[C@@H](CCCCCCCC[C@@H](CCCC(F)(F)C(F)(F)C(F)(F)C(F)(F)F)C(=O)O)[C@H]3[C@@H]1CC[C@@H]2O	146 µg·h/mL	98 µg·h/mL	274 µg·h/mL	99%	33%	1.1%	59%	37%	93%	420 ng·h/mL	88000 ng·h/mL		244 µg·h/mL	0.48%	1.23 mL/min/kg	4%		
C[C@]1(c2ccc(O)cc2)CSc2cc(O)ccc2[C@H]1CCCCCCCCC(CCCC(F)(F)C(F)(F)F)C(=O)O (stereo partly specified)				77%			11%		41%								228 µg·h/mL	209 µg·h/mL
